Bioassay records from PubChem BioAssay.
MEKK3 PB1 HTS: raises or lowers MEK5 binding to the human MEKK3 PB1 domain; Q99759; bead-based flow cytometry, Alexa488-MEK5 binding to MEKK3; actives lie on both sides; 0 = blocked by unlabeled MEK5, 100 = vehicle; binding response (% of control), % at 10 µM; 1.4% of 290,000 active;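 active means binding response more than 3 SD above or below the average of its plate-row segment, actives on both sides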;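 further: Alexa488 bead fluorescence after subtracting the streptavidin-only scavenger bead signal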
Target sequence (Q99759 whole entry, looked up, the tested form may be a part): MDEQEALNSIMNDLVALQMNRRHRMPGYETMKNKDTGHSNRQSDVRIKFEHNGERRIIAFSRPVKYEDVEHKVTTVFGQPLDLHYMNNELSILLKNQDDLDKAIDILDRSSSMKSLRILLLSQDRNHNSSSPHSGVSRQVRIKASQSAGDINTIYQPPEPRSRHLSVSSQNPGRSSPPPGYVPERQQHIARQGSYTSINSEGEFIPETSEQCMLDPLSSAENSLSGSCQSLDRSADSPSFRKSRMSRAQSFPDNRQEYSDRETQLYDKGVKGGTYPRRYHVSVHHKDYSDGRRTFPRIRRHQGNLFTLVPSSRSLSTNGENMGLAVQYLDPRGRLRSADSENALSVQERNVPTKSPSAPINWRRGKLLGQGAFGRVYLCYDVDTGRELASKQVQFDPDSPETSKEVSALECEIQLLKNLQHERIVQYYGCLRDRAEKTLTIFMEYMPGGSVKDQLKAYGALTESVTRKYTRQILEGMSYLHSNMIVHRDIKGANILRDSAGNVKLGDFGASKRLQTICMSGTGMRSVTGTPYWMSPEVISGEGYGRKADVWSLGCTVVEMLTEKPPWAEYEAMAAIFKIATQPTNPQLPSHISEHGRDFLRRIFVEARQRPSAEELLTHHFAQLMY
MEKK2 mut-MEK5: signal of MEK5 binding to mutant human MEKK2 PB1 domain; bead flow cytometry, Alexa488-MEK5 binding to MEKK2 mutant; percent response, % at 10 µM; 0.35% of 290,000 active; in the data active means percent response above about 24%, passing the limit was not always enough
T cruzi repl: T. cruzi replication inhibition | inhibition, % (no concentration beside the values) | 1.4% of 300,000 active | AID 1885 | T. cruzi beta-gal in NIH3T3, luminescence, 90 h;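 active means mean inhibition across valid replicates above about 55%, limit read from the data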;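 further: signal also drops with host cell toxicity which is not excluded here; 0% = plate median of DMSO wells and 100% = zero luminescence signal; higher percent means less beta-gal luminescence so fewer parasites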
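System: Mouse NIH/3T3 fibroblasts infected with β-gal-expressing T. cruzi Tulahuen C4 | Quantity: NIH/3T3 cells, 5,000 per well | Reagent: 5000 reporter trypomastigotes per well | Dosing: Compound pinned at 50 nL/well, DMSO | Schedule: 3 h host attachment, then at least 90 h co-culture | Detection: GalScreen luminescence, 60 min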
MEKK2 WT-MEK5: raises or lowers MEK5 binding to wildtype human MEKK2 PB1 domain; bead flow cytometry, Alexa488-MEK5 binding to MEKK2 WT; actives lie on both sides; Q9Y2U5; binding response (% of control), % at 10 µM; 1.1% of 290,000 active; in the data active means binding response below about 67% or above about 130%
FID counter: counter-screen for HCV NS3 helicase inhibitors: DNA intercalator displacement; inhibition, % at 7.9 µM; 0.17% of 290,000 active; DNA fluorescent intercalator displacement, fluorescence; in the data active means inhibition above about 37%;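 further: 0% = vehicle and 100% = reference compound; higher means more ethidium bromide displaced from hairpin DNA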
NS3 helicase inh: HCV NS3 helicase inhibition. 0.56% of 290,000 active. inhibition, % at 10.9 µM. NS3 helicase DNA unwinding, Cy5 molecular beacon fluorescence;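 active means inhibition above the mean of all tested compounds plus 3 SD, set per campaign, cut at about 35% in these data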;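 further: 0% = DMSO wells and 100% = thioflavine S control wells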
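Control set: DMSO versus 110 µM thioflavine S; Material: NS3 helicase fragment of HCV; Measured by: Cy5 fluorescence at 0 and 60 min, beacon hairpin quenching; Read-out basis: percent inhibition from t60/t0 fluorescence ratio; Times: reaction time 60 min, 25 °C; Repeats: single replicate; Compound dosing: single dose, 10.9 µM nominal final, DMSO 0.8% final.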
MEKK2wt confirm: raises or lowers MEK5 binding to wildtype human MEKK2, retest | shares compounds with MEKK3 PB1 HTS | bead flow cytometry, Alexa488-MEK5 binding to MEKK2 WT; actives lie on both sides | binding response (% of control), % at 10 µM | 2.4% of 5,900 active; in the data active means binding response below about 16% or above about 210%; inactive means in between
MEKK2mut confirm: signal of MEK5 binding to mutant human MEKK2, retest; shares compounds with MEKK3 PB1 HTS; bead flow cytometry, Alexa488-MEK5 binding to MEKK2 mutant; percent response, % at 10 µM; 2% of 5,900 active; AID 1893; in the data active means percent response mostly above about 71%, no sharp cut-off; inactive means mostly below about 38%;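 further: higher means compound restores mutant binding toward wildtype level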
MEKK3-MEK5 inh: confirmation of inhibitors of MEK5 binding to human MEKK3. shares compounds with MEKK3 PB1 HTS. bead flow cytometry, Alexa488-MEK5 binding to MEKK3; stronger effect = lower value. binding response (% of control), % at 10 µM. 1.8% of 5,900 active;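 active means binding response below 72% of control, or above a set upper limit, though filed actives all read lower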;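 further: 100% = DMSO only wells and 0% = binding blocked by excess unlabeled MEK5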
The depositor's hits bear a star; x = no result given; [ ] = dose if it differs, or a comment. In the library only some 4.1% were active in any assay of this set; here they are far more common.

SMILES | MEKK3 PB1 HTS | MEKK2 mut-MEK5 | T cruzi repl | MEKK2 WT-MEK5 | FID counter | NS3 helicase inh | MEKK2wt confirm | MEKK2mut confirm | MEKK3-MEK5 inh
O=C(NCCc1ccc(O)c(O)c1)C1COc2ccccc2O1 (stereo unspecified) | 102 | -7 | 2 | 93 | -7 | -1 | x | x | x
CC(C)CCNC(=O)/C=C/c1ccc(Br)cc1 | 2.0*[inhibitor] | -15 | -17 | 2.0*[inhibitor] | -20 | 12 | 93 | -15 | 92
CCNc1nc(CN2CCOCC2)nc2sc3c(c12)CCC3 | 102 | 5 | -1 | 102 | -6 | 8 | x | x | x
Cn1c(O)c(C2=c3ccccc3=NC2=O)[nH]c1=S | 75*[inhibitor] | -1 | -18 | 96 | 2 | 4 | 96 | 9 | 97
CCOc1ccc(S(=O)(=O)N(CC(=O)NCc2cccnc2)c2ccc(F)cc2)cc1 | 99 | -3 | -10 | 98 | -30 | -11 | x | x | x
CCn1ncc(C2=NOC(C(=O)Nc3ccc4c(c3)OCO4)C2)c1C (stereo unspecified) | 2.0*[inhibitor] | -41 | -10 | 1.0*[inhibitor] | -7 | -2 | 101 | -2 | 105
CN(C)c1ccc(-c2sc(Nc3ccccc3)n[n+]2-c2ccc(F)cc2)cc1 | 101 | 14 | 19 | 105 | -13 | -20 | x | x | x
CCN(CC)S(=O)(=O)c1ccc2c(c1)c(=O)c(C(=O)NCc1ccco1)cn2C | 135* | 13 | -7 | 123 | 8 | -4 | 102 | -6 | 100
O=C(O)c1cccc(NC(=S)N/N=C/c2ccccn2)c1 | 159* | 6 | 9 | 128 | -8 | 8 | 107 | 2 | 104
COc1ccc(N=C2S/C(=C\c3cccs3)C(=O)N2CC(C)C)cc1 | 82*[inhibitor] | -7 | 27 | 90 | -2 | 7 | 103 | -1 | 107
CS(=O)(=O)N1N=C(c2ccco2)CC1c1ccc(Cl)cc1Cl (stereo unspecified) | 108 | 10 | 3 | 105 | -16 | 16 | x | x | x
COc1cc(/C=C2/SC(=S)N(CC(=O)Nc3nc4ccccc4s3)C2=O)cc(OC)c1OC | 89 | -16 | 5 | 71*[inhibitor] | -13 | 9 | 80 | -9 | 99
O=C(COC(=O)/C=C/c1ccccc1[N+](=O)[O-])NCC(F)(F)F | 99 | -4 | -13 | 94 | -2 | 2 | x | x | x
COc1cccc2cc(C(=O)N3CC(C)OC(C)C3)c(=O)oc12 (stereo unspecified) | 99 | -3 | -15 | 99 | -3 | 5 | x | x | x
OCC1(Cc2cccc(F)c2)CCN(Cc2cccc3nccnc23)CC1 | 104 | 12 | 7 | 117 | 2 | -11 | x | x | x
Cc1ccc2c(c1)[nH]c1c(N3CCN(Cc4ccccc4)CC3)ncnc12 | 109 | 18 | -21 | 158* | 0 | -7 | 119 | 13 | 106
O=C(CS(=O)CC(=O)N(c1ccccc1)C(C(=O)NC1CCCC1)c1cccs1)Nc1ccc(F)cc1 (stereo unspecified) | 101 | 3 | -13 | 100 | -9 | 1 | x | x | x
O=C1NC[C@H](c2ccccc2)N(CCc2cccc(F)c2)C1=O | 79*[inhibitor] | -10 | -3 | 94 | x | x | 100 | -6 | 99
Cc1ccc(-n2c(SCC(N)=O)nc3c(oc4ccccc43)c2=O)cc1 | 102 | 3 | 8 | 104 | -23 | 5 | x | x | x
CSc1ccc(S(=O)(=O)N(C)Cc2ccccc2)cc1 | 96 | -11 | 5 | 94 | -10 | -8 | x | x | x
O=C(CC(C(=O)N1CCc2ccccc21)n1ccnc1)NCc1ccccc1 (stereo unspecified) | 97 | 3 | 23 | 95 | -8 | -3 | x | x | x
